Where “and” joins values, the source holds several entries; their conditions need not be identical. Identical values can stand only once.
System: U2OS
Experiment: Multiplex assay against U2OS
Type: toxicity, cell-based
Conditions: human
How it was run: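 Values for tubulin, mitochondrial-mass and membrane-permeability phenotypes are per cents of cells with healthy nuclei. These cells were identified by CellPathfinder machine-learning gating of live cells that had been stained at seeding with Hoechst33342, BioTracker Green Microtubule Cytoskeleton Dye, MitoTracker Red and Annexin V Alexa Fluor 680 and imaged on a CQ1 microscope at 37°C and 5% CO2 after compound addition. The gating first set Hoechst high-intensity objects apart from normal cells, then split normal cells into healthy, pyknosed or fragmented nuclei, and pyknosed cells into mitotic or apoptotic.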

[1] = 12 h, 1 µM, compound concentration 1 uM
[2] = 12 h, 10 µM, compound concentration 10 uM
[3] = 24 h, 1 µM, compound concentration 1 uM
[4] = 24 h, 10 µM, compound concentration 10 uM
[5] = 48 h, 1 µM, compound concentration 1 uM
[6] = 48 h, 10 µM, compound concentration 10 uM

Question: Which results are given for Nc1nccc(-c2ccn3c(N)nccc23)n1?
Answer: Population Apoptotic (%) [1]: 36.59% and 39.13%; Population Fragmented Nuclei (%) [1]: 1.59% and 3.62%; Population Healthy Nuclei (%) [1]: 89.07% and 79.71%; Population Hoechst High Intensity Objects (%) [1]: 0%; Population Membrane Permeable-Phenotype (%) [1]: 0.51% and 5.45%; Population Mitochondria Different-Phenotype (%) [1]: 0.26% and 7.27%; Population Mitotic Cells (%) [1]: 63.41% and 60.87%; Population Normal (%) [1]: 100%; Population Pyknosed Nuclei (%) [1]: 9.34% and 16.67%; Population Tubulin-Different-Phenotype (%) [1]: 1.28% and 0.91%; Population Apoptotic (%) [2]: 37.93% and 47.62%; Population Fragmented Nuclei (%) [2]: 1.07% and 2.9%; Population Healthy Nuclei (%) [2]: 91.15% and 81.88%; Population Hoechst High Intensity Objects (%) [2]: 0%; Population Membrane Permeable-Phenotype (%) [2]: 0.88% and 1.77%; Population Mitochondria Different-Phenotype (%) [2]: 0.59% and 8.85%; Population Mitotic Cells (%) [2]: 62.07% and 52.38%; Population Normal (%) [2]: 100%; Population Pyknosed Nuclei (%) [2]: 7.77% and 15.22%; Population Tubulin-Different-Phenotype (%) [2]: 1.47% and 0%; Total Cell Count [2]: 373 and 138; Population Apoptotic (%) [3]: 48.28% and 64.29%; Population Fragmented Nuclei (%) [3]: 1.88% and 4%; Population Healthy Nuclei (%) [3]: 88.23% and 88%; Population Hoechst High Intensity Objects (%) [3]: 0%; Population Membrane Permeable-Phenotype (%) [3]: 0% and 3.25%; Population Mitochondria Different-Phenotype (%) [3]: 0.39% and 5.19%; Population Mitotic Cells (%) [3]: 51.72% and 35.71%; Population Normal (%) [3]: 100%; Population Pyknosed Nuclei (%) [3]: 9.9% and 8%; Population Tubulin-Different-Phenotype (%) [3]: 1.16% and 0.65%; Population Apoptotic (%) [4]: 40.48% and 37.04%; Population Fragmented Nuclei (%) [4]: 3.09% and 2.73%; Population Healthy Nuclei (%) [4]: 88.8% and 82.51%; Population Hoechst High Intensity Objects (%) [4]: 0%; Population Membrane Permeable-Phenotype (%) [4]: 0.22% and 0.66%; Population Mitochondria Different-Phenotype (%) [4]: 0.22% and 2.65%; Population Mitotic Cells (%) [4]: 59.52% and 62.96%; Population Normal (%) [4]: 100%; Population Pyknosed Nuclei (%) [4]: 8.11% and 14.75%; Population Tubulin-Different-Phenotype (%) [4]: 1.09% and 0%; Total Cell Count [4]: 518 and 183; Population Apoptotic (%) [5]: 45.74% and 43.75%; Population Fragmented Nuclei (%) [5]: 1.77% and 2.26%; Population Healthy Nuclei (%) [5]: 88.99% and 85.66%; Population Hoechst High Intensity Objects (%) [5]: 0%; Population Membrane Permeable-Phenotype (%) [5]: 1.33% and 2.64%; Population Mitochondria Different-Phenotype (%) [5]: 0.11% and 5.73%; Population Mitotic Cells (%) [5]: 54.26% and 56.25%; Population Normal (%) [5]: 100%; Population Pyknosed Nuclei (%) [5]: 9.24% and 12.08%; Population Tubulin-Different-Phenotype (%) [5]: 1.44% and 1.32%; Population Apoptotic (%) [6]: 43.48% and 40%; Population Fragmented Nuclei (%) [6]: 3.29% and 3.46%; Population Healthy Nuclei (%) [6]: 87.54% and 84.43%; Population Hoechst High Intensity Objects (%) [6]: 0% and 0.34%; Population Membrane Permeable-Phenotype (%) [6]: 0.91% and 2.05%; Population Mitochondria Different-Phenotype (%) [6]: 0.23% and 2.87%; Population Mitotic Cells (%) [6]: 56.52% and 60%; Population Normal (%) [6]: 100% and 99.66%; Population Pyknosed Nuclei (%) [6]: 9.17% and 12.11%; Population Tubulin-Different-Phenotype (%) [6]: 1.03% and 2.46%

Question: Which “Population Apoptotic (%)” value [1] does the source give for CC(C)(O)c1cnc(N2C[C@@]3(CCC[C@](C)(Cn4cnc5ccc(C#N)cc54)C3)OC2=O)cn1 [GSK2798745] here?
Answer: The value was 63.64% and 30.77%.

Question: What about the “Population Fragmented Nuclei (%)” value [1] of the same compound?
Answer: The value was 3.45% and 3.94%.

Question: What about the “Population Healthy Nuclei (%)” value [1] of the same compound?
Answer: The value was 87.8% and 85.83%.

Question: What about the “Population Hoechst High Intensity Objects (%)” value [1] of the same compound?
Answer: Its value is 0%.

Question: What about the “Population Membrane Permeable-Phenotype (%)” value [1] of the same compound?
Answer: Its value is 0.6% and 4.59%.

Question: And the “Population Mitochondria Different-Phenotype (%)” value [1]?
Answer: Its value is 0.3% and 10.09%.

Question: What about the “Population Mitotic Cells (%)” value [1] of the same compound?
Answer: Its value is 36.36% and 69.23%.

Question: What about the “Population Normal (%)” value [1] of the same compound?
Answer: Its value is 100%.

Question: What about the “Population Pyknosed Nuclei (%)” value [1] of the same compound?
Answer: The value was 8.75% and 10.24%.

Question: What about the “Population Tubulin-Different-Phenotype (%)” value [1] of the same compound?
Answer: The value was 1.51% and 0%.

Question: What about the “Total Cell Count” value [1] of the same compound?
Answer: The value was 377 and 127.

Question: And the “Population Apoptotic (%)” value [2]?
Answer: Its value is 39.02% and 48.39%.

Question: And the “Population Fragmented Nuclei (%)” value [2]?
Answer: Its value is 1.62% and 2.98%.

Question: What about the “Population Healthy Nuclei (%)” value [2] of the same compound?
Answer: Its value is 87.33% and 78.57%.

Question: What about the “Population Hoechst High Intensity Objects (%)” value [2] of the same compound?
Answer: Its value is 0%.

Question: What about the “Population Membrane Permeable-Phenotype (%)” value [2] of the same compound?
Answer: Its value is 2.16% and 6.06%.

Question: What about the “Population Mitotic Cells (%)” value [2] of the same compound?
Answer: Its value is 60.98% and 51.61%.

Question: And the “Population Normal (%)” value [2]?
Answer: Its value is 100%.

Question: And the “Population Pyknosed Nuclei (%)” value [2]?
Answer: The value was 11.05% and 18.45%.

Question: What about the “Population Tubulin-Different-Phenotype (%)” value [2] of the same compound?
Answer: Its value is 3.7% and 1.52%.

Question: What about the “Total Cell Count” value [2] of the same compound?
Answer: Its value is 371 and 168.

Question: What about the “Population Apoptotic (%)” value [3] of the same compound?
Answer: Its value is 40.48% and 23.53%.

Question: What about the “Population Fragmented Nuclei (%)” value [3] of the same compound?
Answer: The value was 1.65% and 5.56%.

Question: And the “Population Healthy Nuclei (%)” value [3]?
Answer: The value was 89.67% and 83.95%.

Question: What about the “Population Hoechst High Intensity Objects (%)” value [3] of the same compound?
Answer: The value was 0%.

Question: What about the “Population Membrane Permeable-Phenotype (%)” value [3] of the same compound?
Answer: Its value is 0.23% and 2.94%.

Question: And the “Population Mitochondria Different-Phenotype (%)” value [3]?
Answer: The value was 0.23% and 2.94%.

Question: And the “Population Mitotic Cells (%)” value [3]?
Answer: Its value is 59.52% and 76.47%.

Question: What about the “Population Normal (%)” value [3] of the same compound?
Answer: Its value is 100%.

Question: And the “Population Pyknosed Nuclei (%)” value [3]?
Answer: The value was 8.68% and 10.49%.

Question: What about the “Population Tubulin-Different-Phenotype (%)” value [3] of the same compound?
Answer: Its value is 0.69% and 0%.

Question: And the “Total Cell Count” value [3]?
Answer: Its value is 484 and 162.

Question: What about the “Population Apoptotic (%)” value [4] of the same compound?
Answer: Its value is 44% and 37.5%.

Question: What about the “Population Fragmented Nuclei (%)” value [4] of the same compound?
Answer: Its value is 1.39% and 4.31%.

Question: And the “Population Healthy Nuclei (%)” value [4]?
Answer: The value was 88.71% and 84.21%.

Question: What about the “Population Hoechst High Intensity Objects (%)” value [4] of the same compound?
Answer: Its value is 0.2% and 0%.

Question: And the “Population Membrane Permeable-Phenotype (%)” value [4]?
Answer: Its value is 1.34% and 6.25%.

Question: What about the “Population Mitochondria Different-Phenotype (%)” value [4] of the same compound?
Answer: The value was 0.67% and 8.52%.

Question: And the “Population Mitotic Cells (%)” value [4]?
Answer: Its value is 56% and 62.5%.

Question: And the “Population Normal (%)” value [4]?
Answer: The value was 99.8% and 100%.

Question: What about the “Population Pyknosed Nuclei (%)” value [4] of the same compound?
Answer: Its value is 9.9% and 11.48%.

Question: And the “Population Tubulin-Different-Phenotype (%)” value [4]?
Answer: The value was 3.12% and 1.7%.

Question: What about the “Total Cell Count” value [4] of the same compound?
Answer: Its value is 506 and 209.

Question: And the “Population Apoptotic (%)” value [5]?
Answer: Its value is 34.95% and 33.33%.

Question: What about the “Population Fragmented Nuclei (%)” value [5] of the same compound?
Answer: The value was 3.43% and 2.22%.

Question: What about the “Population Healthy Nuclei (%)” value [5] of the same compound?
Answer: Its value is 85.16% and 84.44%.

Question: What about the “Population Hoechst High Intensity Objects (%)” value [5] of the same compound?
Answer: The value was 0%.

Question: What about the “Population Membrane Permeable-Phenotype (%)” value [5] of the same compound?
Answer: The value was 1.17% and 3.07%.

Question: And the “Population Mitochondria Different-Phenotype (%)” value [5]?
Answer: The value was 0.13% and 4.82%.

Question: And the “Population Mitotic Cells (%)” value [5]?
Answer: The value was 65.05% and 66.67%.

Question: And the “Population Normal (%)” value [5]?
Answer: Its value is 100%.

Question: And the “Population Pyknosed Nuclei (%)” value [5]?
Answer: Its value is 11.41% and 13.33%.

Question: What about the “Population Tubulin-Different-Phenotype (%)” value [5] of the same compound?
Answer: The value was 0.52% and 1.32%.

Question: What about the “Population Apoptotic (%)” value [6] of the same compound?
Answer: Its value is 52.17% and 44.9%.

Question: What about the “Population Fragmented Nuclei (%)” value [6] of the same compound?
Answer: Its value is 2.1% and 0.91%.

Question: And the “Population Healthy Nuclei (%)” value [6]?
Answer: Its value is 87.73% and 84.29%.

Question: And the “Population Hoechst High Intensity Objects (%)” value [6]?
Answer: Its value is 0%.

Question: What about the “Population Membrane Permeable-Phenotype (%)” value [6] of the same compound?
Answer: The value was 1.26% and 1.79%.

Question: What about the “Population Mitochondria Different-Phenotype (%)” value [6] of the same compound?
Answer: The value was 0.5% and 9.68%.

Question: What about the “Population Mitotic Cells (%)” value [6] of the same compound?
Answer: The value was 47.83% and 55.1%.

Question: What about the “Population Normal (%)” value [6] of the same compound?
Answer: Its value is 100%.

Question: What about the “Population Pyknosed Nuclei (%)” value [6] of the same compound?
Answer: Its value is 10.17% and 14.8%.

Question: What about the “Population Tubulin-Different-Phenotype (%)” value [6] of the same compound?
Answer: The value was 3.65% and 0.36%.

Question: What about the “Total Cell Count” value [6] of the same compound?
Answer: Its value is 905 and 331.
